From ChEMBL document CHEMBL1125245, “Quinolone antibacterials: preparation and activity of bridged bicyclic analogues of the C7-piperazine” (J Med Chem, 1991) come the findings set out here.

Test [1] deals with DNA gyrase (Escherichia coli, UniProt P0AES4+P0AES6). Briefly: Compound evaluated in vitro for the ability to inhibit gyrase. It counts as protein-complex assay. The settings on record: read-out: I50 (converted). Summed up:
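DNA gyrase isolated from Escherichia coli H560 cells; inhibition given as I50.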

Test [2] has as its system Escherichia coli. Briefly: In vivo protection against gram-negative Escherichia coli vogel in mouse after subcutaneous administration. Particulars: sc, read-out: PD50.
Test [3] in a line: Compound evaluated in vitro against five gram-negative bacterial strains and geometric means of the minimum inhibitory concentrations (MIC) reported. Type of test: functional. The arrangement: unit not given here. The procedure, abridged:
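Geometric mean MIC across five Gram-negative strains (E. coli H560, E. coli Vogel, Enterobacter cloacae MA 2646, Klebsiella pneumoniae MGH-2, Proteus rettgeri M1771). Mean taken as antilog of the averaged log MIC values.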

The subject of test [4] is Streptococcus pneumoniae. Description: In vivo protection against gram-positive Streptococcus pneumonia (SV-1) in mouse after oral administration. It counts as functional. Particulars: read-out: PD50.
Test [5] is described as follows: Compound evaluated in vitro against five gram-positive bacterial strains and geometric means of the minimum inhibitory concentrations (MIC) reported. Type of test: functional. The arrangement: unit not given here. The procedure, abridged: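 Geometric mean MIC across five Gram-positive strains, taken as antilog of the averaged log MIC values.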
The test system of test [6] is Streptococcus pneumoniae. Briefly: In vivo protection against gram-positive Streptococcus pneumonia (SV-1) in mouse after subcutaneous administration. Type of test: functional. The settings on record: sc, read-out: PD50.
The test system of test [7] is Escherichia coli. Description: In vivo protection against gram-negative Escherichia coli vogel in mouse after oral administration. The settings on record: read-out: PD50.

Consider `CCN[C@@H]1C[C@H]2CC[C@@H](C1)N2c1cc2c(cc1F)c(=O)c(C(=O)O)cn2C1CC1`, for which, in test [1], the IC50 was 15.8 µM. Moreover, the ED50 is 2.3 mg/kg in test [2], 35 mg/kg in test [4], 23 mg/kg in test [6] and 5.7 mg/kg in test [7]. In addition, the MIC in test [3] is 0.8; in test [5], 0.26.

Consider `Br.O=C(O)c1cn(C2CC2)c2cc(N3C[C@@H]4CC3CN4)c(F)cc2c1=O`, for which the IC50 in test [1] is 4.48 µM. Besides, the ED50 is 0.2 mg/kg in test [2], more than 100 mg/kg in test [4], 12.5 mg/kg in test [6] and 1.9 mg/kg in test [7]. In addition, the MIC in test [3] is reported as 0.04; in test [5], 0.3.

`O=C(O)c1cn(C2CC2)c2nc(N3CCN4CCC3C4)c(F)cc2c1=O` (stereo not drawn): the IC50 in test [1] was 38.5 µM. In addition, the ED50 in test [2] stood at 0.3 mg/kg; in test [4], 32 mg/kg; in test [6], 20 mg/kg; in test [7], 0.5 mg/kg. For the same molecule, the MIC in test [3] came to 0.11; in test [5] it was 0.46.

As for `O=C(O)c1cn(C2CC2)c2cc(N3CCNCC3)c(F)cc2c1=O` [CIPROFLOXACIN], the ED50 in test [2] is 0.3 mg/kg; in test [4], more than 100 mg/kg; in test [6], 29 mg/kg; in test [7], 1.2 mg/kg. In addition, the MIC in test [3] came out at 0.06; in test [5], 0.91.

With `CN1CC2C[C@@H]1CN2c1nc2c(cc1F)c(=O)c(C(=O)O)cn2C1CC1.Cl`, the IC50 in test [1] is 9.62 µM. Besides, the ED50 in test [2] was 0.3 mg/kg; in test [4], 23 mg/kg; in test [6], 25 mg/kg; in test [7] it was 0.5 mg/kg. The MIC in test [3] is listed as 0.08; in test [5] it was 0.35.

As to `O=C(O)c1cn(C2CC2)c2c(F)c(N3CCN4CCC3C4)c(F)cc2c1=O` (stereo not drawn), the IC50 in test [1] was 7.73 µM. Also, the ED50 in test [2] stood at 0.2 mg/kg; in test [4], 32 mg/kg; in test [6], 11 mg/kg; in test [7] it was 0.5 mg/kg. Moreover, the figures for the MIC in test [3] and in test [5] were 0.04 and 0.15, respectively.

Take `CN1CC2C[C@@H]1CN2c1c(F)cc2c(=O)c(C(=O)O)cn(C3CC3)c2c1F.Cl`: the IC50 in test [1] was 7.28 µM. Also, the ED50 came out at 0.5 mg/kg in test [2], 13 mg/kg in test [4], 14 mg/kg in test [6] and 0.9 mg/kg in test [7]. The results for the MIC in test [3] and in test [5] were 0.09 and 0.17, respectively.

On to `O=C(O)c1cn(C2CC2)c2c(F)c(N3CCNCC3)c(F)cc2c1=O`, for which the ED50 in test [2] is 0.3 mg/kg; in test [4], 59 mg/kg; in test [6] it was 29 mg/kg; in test [7], 0.5 mg/kg. In addition, the MIC in test [3] is 0.04; in test [5], 0.4.

Turning to `CCN[C@H]1C[C@H]2CC[C@@H](C1)N2c1nc2c(cc1F)c(=O)c(C(=O)O)cn2C1CC1`, the IC50 in test [1] was 15.7 µM. In addition, the ED50 in test [2] is 2.8 mg/kg; in test [4], 23 mg/kg; in test [6] it was 16 mg/kg; in test [7] it was 2.8 mg/kg. In addition, the MIC in test [3] was determined as 0.46; in test [5], 0.26.

Turning to `O=C(O)c1cn(C2CC2)c2cc(N3CC4CCCC3CN4)c(F)cc2c1=O` (stereo not drawn), in test [1], the IC50 is 4.85 µM. In addition, the ED50 is 1.6 mg/kg in test [2], more than 100 mg/kg in test [4], 6.6 mg/kg in test [6] and 5.7 mg/kg in test [7]. In addition, the results for the MIC in test [3] and in test [5] were 0.08 and 0.06, respectively.

Regarding `O=C(O)c1cn(C2CC2)c2cc(N3CCN4CCC3C4)c(F)cc2c1=O` (stereo not drawn), the IC50 in test [1] is 8.39 µM. For the same molecule, the ED50 in test [2] was found to be 0.3 mg/kg; in test [4], 35 mg/kg; in test [6], 11 mg/kg; in test [7], 1 mg/kg. Besides, the MIC in test [3] was determined as 0.03; in test [5], 0.09.

For `O=C(O)c1cn(C2CC2)c2cc(N3CC4CCC3CN4)c(F)cc2c1=O` (stereo not drawn), in test [1], the IC50 is 4.2 µM. Moreover, the ED50 in test [2] was 0.7 mg/kg; in test [4], more than 100 mg/kg; in test [6], 24 mg/kg; in test [7], 5.5 mg/kg. In addition, the MIC in test [3] stood at 0.08; in test [5], 0.1.

For `O=C(O)c1cn(C2CC2)c2c(F)c(N3CC4CCCC3CN4)c(F)cc2c1=O` (stereo not drawn), the IC50 in test [1] was 7.45 µM. For the same molecule, the ED50 was 1.1 mg/kg in test [2], 48.5 mg/kg in test [4], 11.9 mg/kg in test [6] and 2.9 mg/kg in test [7]. In addition, the MIC in test [3] and in test [5] was 0.15 throughout.

For `Nc1c(F)c(N2CCNCC2)c(F)c2c1c(=O)c(C(=O)O)cn2C1CC1`, the ED50 worked out at 0.2 mg/kg in test [2], 31 mg/kg in test [4], 23 mg/kg in test [6] and 0.8 mg/kg in test [7]. The MIC in test [3] was found to be 0.02; in test [5], 0.05.

Take `O=C(O)c1cn(C2CC2)c2nc(N3CC4CCC3CN4)c(F)cc2c1=O` (stereo not drawn): the IC50 in test [1] is 17.6 µM. In addition, the ED50 is 0.7 mg/kg in test [2], more than 100 mg/kg in test [4], 15.1 mg/kg in test [6] and 1.7 mg/kg in test [7]. The MIC in test [3] stood at 0.13; in test [5], 0.11.

`N[C@H]1C[C@H]2CC[C@@H](C1)N2c1c(F)cc2c(=O)c(C(=O)O)cn(C3CC3)c2c1F`: in test [1], the IC50 is 9.76 µM. The ED50 was 0.75 mg/kg in test [2], 8.5 mg/kg in test [4], 3.1 mg/kg in test [6] and 1.8 mg/kg in test [7]. Further, the values for the MIC in test [3] and in test [5] were 0.05 and 0.03, respectively.

On to `O=C(O)c1cn(C2CC2)c2c(F)c(N3C[C@H]4CC3CN4)c(F)cc2c1=O`, for which, in test [1], the IC50 is 7.75 µM. The ED50 in test [2] was 0.4 mg/kg; in test [4], more than 100 mg/kg; in test [6], 18.5 mg/kg; in test [7], 1.7 mg/kg. In addition, the MIC in test [3] amounted to 0.07; in test [5], 0.53.

Turning to `NC1CCN(c2cc3c(cc2F)c(=O)c(C(=O)O)cn3C2CC2)CC1`, in test [1], the IC50 is 2.32 µM. For the same molecule, the results for the ED50 in test [2] and in test [7] were 1.4 mg/kg and 15 mg/kg, respectively. In addition, the MIC in test [3] and in test [5] was 0.17 each time.

Turning to `O=C(O)c1cn(C2CC2)c2cc(N3C[C@H]4CC3CN4)c(F)cc2c1=O`, the IC50 in test [1] was 8.15 µM. Also, the ED50 was 0.6 mg/kg in test [2], more than 100 mg/kg in test [4], 51 mg/kg in test [6] and 5.5 mg/kg in test [7]. In addition, the MIC in test [3] was determined as 0.1; in test [5], 0.79.

As for `CCN[C@@H]1C[C@H]2CC[C@@H](C1)N2c1nc2c(cc1F)c(=O)c(C(=O)O)cn2C1CC1`, the IC50 in test [1] was 15.7 µM. Besides, the results for the ED50 in test [2] and in test [7] were 9.1 mg/kg and 21 mg/kg, respectively. In addition, the MIC in test [3] is 0.6; in test [5], 0.53.

For the molecule `Nc1c(F)c(N2CCN3CCC2C3)c(F)c2c1c(=O)c(C(=O)O)cn2C1CC1` (stereo not drawn), the IC50 in test [1] is 14.1 µM. Also, the results for the ED50 in test [2] and in test [7] were 0.2 mg/kg and 0.6 mg/kg, respectively. Besides, the figures for the MIC in test [3] and in test [5] were 0.03 and 0.08, respectively.

Consider `N[C@H]1C[C@H]2CC[C@@H](C1)N2c1cc2c(cc1F)c(=O)c(C(=O)O)cn2C1CC1`, for which the IC50 in test [1] is 8.08 µM. The results for the ED50 in test [2] and in test [7] were 2 mg/kg and 9.5 mg/kg, respectively. In addition, the MIC in test [3] was determined as 0.15; in test [5] it was 0.23.
